These results are taken from ChEMBL document CHEMBL2163256, “6-(methylamino)hexane-1,2,3,4,5-pentanol 4-(((1S,2S)-1-hydroxy-2,3-dihydro-1H,1'H-[2,2-biinden]-2-yl)methyl)benzoate (PH46A): a novel small molecule with efficacy in murine models of colitis” (J Med Chem, 2012).

Active and inactive are the calls of the source. The calls are words filed in the database; no cut-off is given here.

Data set [1] relates to Mus musculus. Nature of the data set: Antiinflammatory activity against DSS-induced colitis BALB/c mouse model assessed as increase in colon lenght at 30 mg/kg, po qd for 7 days relative to vehicle-treated control. In kind it is functional, organism-based. Also on record: dose 30 mg/kg. The procedure, abridged: (§1)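 Female SPF BALB/c mice, 6−8 weeks old; colitis induced by 5% DSS in tap drinking water (renewed every second day) for 7 days. Daily oral dosing for 7 days as suspension/solution in 0.5% carboxymethyl cellulose/2% Tween 80. Daily body weight; DAI per mouse each day from weight loss, occult blood and stool consistency; colon length at autopsy. Mean ± SEM, n = 6−7.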

Data set [2] deals with Mus musculus. Nature of the data set: Antiinflammatory activity against DSS-induced colitis BALB/c mouse model assessed as decrease in disease activity index at 30 mg/kg, po qd for 7 days relative to vehicle-treated control. The class given is functional, organism-based. Also on record: dose 30 mg/kg. The procedure, abridged:
as §1

Data set [3] has as its system Mus musculus. Nature of the data set: Antiinflammatory activity against DSS-induced colitis BALB/c mouse model assessed as increase in colon lenght at 10 mg/kg, po qd for 7 days relative to vehicle-treated control. The class given is functional, organism-based. Also on record: dose 10 mg/kg. The essentials:
as §1

In data set [4] the test system is Mus musculus. Nature of the data set: Antiinflammatory activity against DSS-induced colitis BALB/c mouse model assessed as decrease in disease activity index at 10 mg/kg, po qd for 7 days relative to vehicle-treated control. In kind it is functional, organism-based. Also noted: dose 10 mg/kg. The procedure, abridged: as §1
In data set [5] the test system is Mus musculus. The experiment in a line: Toxicity in DSS-induced colitis BALB/c mouse model assessed as overt reactions at 30 mg/kg, po qd for 7 days relative to vehicle-treated control. Particulars: in vivo, 168 h. Also noted: dose 30 mg/kg, route oral. In kind it is organism-based.
Data set [6] relates to Mus musculus. The experiment in a line: Antiinflammatory activity against DSS-induced colitis BALB/c mouse model assessed as decrease in disease activity index at 30 mg/kg, po qd for 7 days measured on day 6 relative to vehicle-treated control. Also on record: dose 30 mg/kg. The class given is functional, organism-based. The essentials: as §1
The subject of data set [7] is Mus musculus. Nature of the data set: Antiinflammatory activity against DSS-induced colitis BALB/c mouse model assessed as decrease in disease activity index at 30 mg/kg, po qd for 7 days measured on day 7 relative to vehicle-treated control. Also on record: scale not given: the % may be the effect or the level left. The class given is functional. The procedure, abridged:
as §1

Data set [8] deals with Mus musculus. The experiment in a line: Antiinflammatory activity against DSS-induced colitis BALB/c mouse model assessed as reduction in shortening of colon at 30 mg/kg, po qd for 7 days measured on day 7 relative to vehicle-treated control. Also noted: scale not given: the % may be the effect or the level left. The class given is functional. The essentials:
as §1

Data set [9] relates to Mus musculus. Nature of the data set: Antiinflammatory activity against DSS-induced colitis BALB/c mouse model assessed as prevention of body weigth loss at 10 mg/kg, po qd for 7 days measured on day 7 relative to vehicle-treated control. In kind it is functional. The essentials:
as §1

The subject of data set [10] is Mus musculus. Nature of the data set: Antiinflammatory activity against DSS-induced colitis BALB/c mouse model assessed as reduction in histological colon damage score at 30 mg/kg, po qd for 7 days measured on day 7 relative to vehicle-treated control. Also on record: scale not given: the % may be the effect or the level left. In kind it is functional. The procedure, abridged:
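After 7 days of 5% DSS with daily oral dosing, about 1 cm distal colon was fixed in 10% formaldehyde-saline, paraffin-embedded, cut into 5 μm serial sections and H&E-stained. Scoring covered cell infiltration (0−3) and extent of injury (0−3), done blinded by two independent observers.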

In data set [11] the test system is Mus musculus. Nature of the data set: Antiinflammatory activity in IL-10 -/- BALB/c mouse assessed as decrease in serum SAA level at 300 mg/kg, po administered as divided dose 3 times a week for 9 weeks (reference value: 468.9 +/- 38.37 ug/ml). The class given is functional. The procedure, abridged: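 IL-10−/− BALB/c-background mice, bred SPF, treated from 6−8 weeks of age by oral gavage of 300 mg/kg/week in distilled water (vehicle), Mon/Wed/Fri, for 9 weeks. Weight, rectal bleeding and prolapse monitored. At 9 weeks serum SAA was measured by sandwich ELISA. Proximal colon (1 cm) was fixed, H&E-stained and scored blinded by two observers (maximum 4). n = 9 vehicle, 11 treated; Student's t test.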

Data set [12] concerns Mus musculus. The experiment in a line: Antiinflammatory activity against DSS-induced colitis BALB/c mouse model assessed as prevention of body weigth loss at 30 mg/kg, po qd for 7 days measured on day 7 relative to vehicle-treated control. In kind it is functional. The procedure, abridged: as §1
The test system of data set [13] is Mus musculus. Nature of the data set: Antiinflammatory activity against DSS-induced colitis BALB/c mouse model assessed as decrease in disease activity index at 3 mg/kg, po qd for 7 days measured on day 7 relative to vehicle-treated control. In kind it is functional. Also noted: scale not given: the % may be the effect or the level left. The procedure, abridged: as §1

Data set [14] concerns Mus musculus. Nature of the data set: Antiinflammatory activity against DSS-induced colitis BALB/c mouse model assessed as decrease in myeloperoxidative activity at 30 mg/kg, po qd for 7 days measured on day 7 relative to vehicle-treated control. The class given is functional. Also on record: scale not given: the % may be the effect or the level left. The essentials:
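In the 7-day 5% DSS BALB/c colitis model with daily oral dosing, colon MPO was measured in homogenized snap-frozen colon supernatant (protein determined) by a standard method.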

Data set [15] relates to Mus musculus. Nature of the data set: Antiinflammatory activity against DSS-induced colitis BALB/c mouse model assessed as decrease in disease activity index at 10 mg/kg, po qd for 7 days measured on day 7 relative to vehicle-treated control. In kind it is functional. Also noted: scale not given: the % may be the effect or the level left. The procedure, abridged: as §1

In the case of `O=C(O)c1ccc(C[C@]2(C3=Cc4ccccc4C3)Cc3ccccc3[C@H]2O)cc1`, the result in [1] and in data set [2] was Active. Moreover, the outcome in [3] and in data set [4] was inactive. In addition, the Activity result in data set [5] is “Non-toxic”.

Consider `O=C(O)c1ccc(C[C@]2(C3=Cc4ccccc4C3)Cc3ccccc3[C@@H]2O)cc1`, for which the result in data set [1] and in data set [2] was Active. Further, in [5], the Activity entry is listed as “Non-toxic”. For the same compound, in data set [6], the result was inactive.

Take `CNC[C@H](O)[C@@H](O)[C@H](O)[C@H](O)CO.O=C(O)c1ccc(C[C@@]2(C3=Cc4ccccc4C3)Cc3ccccc3[C@H]2O)cc1`: the Activity in data set [7] was 80%; in data set [8], 76%; in [9], 12.8%; in data set [10] it was above 75%; in [11], 342.7 µg/mL; in data set [12], 6.2%. In addition, the Activity in data set [13] was 24%; in data set [14] it was 63%; in data set [15] it was 54%.

In the case of `O=C(O)c1ccc(C[C@@]2(C3=Cc4ccccc4C3)Cc3ccccc3[C@@H]2O)cc1`, the outcome in data set [1] was Active. Moreover, the outcome in data set [2] was inactive. Also, the Activity result in data set [5] is on record as “Non-toxic”.
